Reference: ChEMBL document CHEMBL1153060, “Part 1: Structure-Activity Relationship (SAR) investigations of fused pyrazoles as potent, selective and orally available inhibitors of p38alpha mitogen-activated protein kinase” (Bioorg Med Chem Lett, 2009)
Values after ≈ are worked out from the molar mass of the structure shown.

Experiments:
Blood = assay: Inhibition of TNF-alpha-stimulated IL8 production in human whole blood incubated for 1 hr before TNFalpha challenge measured after 16 to 18 hrs; format: functional, tissue-based
Outline: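 Human whole blood diluted to 50% and stimulated with TNFα, with IL-8 secretion as read-out. IC50 is the mean of at least three independent dose–response curves, or of two where flagged.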

THP-1 = assay: Inhibition of LPS-induced TNFalpha release in human THP1 cells after 3 hrs; format: functional, cell-based; conditions: THP-1, 3 h
Outline: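 THP1 cell line challenged with LPS, with TNFα secretion as read-out. IC50 is the mean of at least three independent dose–response curves, or of two where flagged.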

[1] = biological target: Mitogen-activated protein kinase 14 (Homo sapiens, UniProt Q16539); assay: Inhibition of human recombinant p38alpha assessed as phosphorylation of ATF2 by scintillation proximity assay
Sequence of Mitogen-activated protein kinase 14 (Q16539 whole entry): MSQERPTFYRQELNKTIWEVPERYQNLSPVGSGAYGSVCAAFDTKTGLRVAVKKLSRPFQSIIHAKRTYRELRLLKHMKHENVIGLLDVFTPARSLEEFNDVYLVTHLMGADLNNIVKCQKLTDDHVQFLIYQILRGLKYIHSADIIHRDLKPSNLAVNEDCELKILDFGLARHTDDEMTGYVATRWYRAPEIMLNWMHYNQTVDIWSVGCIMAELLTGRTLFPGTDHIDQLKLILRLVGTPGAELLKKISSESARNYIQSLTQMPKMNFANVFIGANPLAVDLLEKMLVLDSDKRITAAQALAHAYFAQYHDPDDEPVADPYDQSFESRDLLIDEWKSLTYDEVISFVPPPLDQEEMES

[2] = Oral bioavailability in Sprague-Dawley rat at 2 mg/kg; format: ADME, organism-based; conditions: in vivo
Outline: (§1)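 Male Sprague–Dawley rats given 2.0 mg/kg iv (in DMSO) or 2.0 mg/kg po. Values are the mean of three rats. Reported parameters are CL, Vdss, t1/2, AUC(0-inf) and oral F.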

[3] = Clearance in Sprague-Dawley rat at 2 mg/kg, iv; format: ADME, organism-based; set-up: dose 2 mg/kg, route intravenous; conditions: in vivo; outline: as §1
[4] = Volume of distribution at steady state in Sprague-Dawley rat at 2 mg/kg, iv; format: ADME, organism-based; set-up: dose 2 mg/kg, route intravenous; conditions: in vivo, read-out: Vdss; outline: as §1
[5] = AUC (0 to infinity) in Sprague-Dawley rat at 2 mg/kg, po; format: ADME, organism-based; set-up: time infinity, dose 2 mg/kg, route oral; conditions: plasma; outline: as §1
[6] = Half life in Sprague-Dawley rat at 2 mg/kg, iv; format: ADME, organism-based; set-up: dose 2 mg/kg, route intravenous; conditions: in vivo; outline: as §1
Rattus norvegicus [7] = assay: Inhibition of LPS-induced TNFalpha production in Lewis rat at 0.03 mg/kg, po administered 60 mins prior to LPS challenge measured after 90 mins by ELISA
Cytochrome P450 2C9 = Cytochrome P450 2C9 (Homo sapiens, UniProt P11712); assay: Inhibition of CYP2C9; format: ADME
Sequence of Cytochrome P450 2C9 (P11712 whole entry): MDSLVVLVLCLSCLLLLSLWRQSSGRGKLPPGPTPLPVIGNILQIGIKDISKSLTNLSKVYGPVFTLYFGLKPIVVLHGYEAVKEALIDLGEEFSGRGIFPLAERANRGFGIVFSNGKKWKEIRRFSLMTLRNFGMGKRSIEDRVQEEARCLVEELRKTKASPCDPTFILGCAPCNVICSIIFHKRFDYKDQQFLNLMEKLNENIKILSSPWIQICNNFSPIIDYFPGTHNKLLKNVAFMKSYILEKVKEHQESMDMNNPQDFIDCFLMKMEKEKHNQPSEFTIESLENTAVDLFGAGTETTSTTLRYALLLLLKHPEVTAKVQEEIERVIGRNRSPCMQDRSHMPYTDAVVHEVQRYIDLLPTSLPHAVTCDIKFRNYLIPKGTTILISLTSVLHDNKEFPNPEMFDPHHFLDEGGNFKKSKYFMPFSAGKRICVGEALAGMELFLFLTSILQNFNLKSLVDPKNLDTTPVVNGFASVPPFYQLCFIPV

Rattus norvegicus [8] = assay: Inhibition of LPS-induced TNFalpha production in po dosed Lewis rat administered 60 mins prior to LPS challenge measured after 90 mins by ELISA
Rattus norvegicus [9] = species: Rattus norvegicus; assay: Plasma concentration in Lewis rat at ED50; format: ADME, organism-based; conditions: in vivo
[10] = Solubility in 0.01N HCl; format: physicochemical
Cytochrome P450 2C19 = Cytochrome P450 2C19 (Homo sapiens, UniProt P33261); assay: Inhibition of CYP2C19; format: ADME
Sequence of Cytochrome P450 2C19 (P33261 whole entry): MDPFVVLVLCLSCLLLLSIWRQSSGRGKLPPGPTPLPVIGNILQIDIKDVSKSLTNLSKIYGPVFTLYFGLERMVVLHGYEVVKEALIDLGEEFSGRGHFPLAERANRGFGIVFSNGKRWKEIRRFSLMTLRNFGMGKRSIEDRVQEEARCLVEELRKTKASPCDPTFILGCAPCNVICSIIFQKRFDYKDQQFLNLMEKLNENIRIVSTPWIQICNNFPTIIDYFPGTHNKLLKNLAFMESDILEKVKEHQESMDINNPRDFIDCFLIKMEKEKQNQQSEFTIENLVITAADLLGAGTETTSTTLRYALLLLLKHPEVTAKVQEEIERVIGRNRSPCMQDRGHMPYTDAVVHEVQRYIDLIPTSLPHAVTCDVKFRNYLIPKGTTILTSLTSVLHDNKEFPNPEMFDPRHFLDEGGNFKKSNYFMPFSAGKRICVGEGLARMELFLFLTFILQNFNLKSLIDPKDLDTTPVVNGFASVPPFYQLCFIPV

Rattus norvegicus [11] = assay: Inhibition of LPS-induced TNFalpha production in Lewis rat at 0.1 mg/kg, po administered 60 mins prior to LPS challenge measured after 90 mins by ELISA
[12] = Ratio of drug level in brain to plasma in Lewis rat; format: ADME; conditions: read-out: BPR
Rattus norvegicus [13] = assay: Inhibition of LPS-induced TNFalpha production in Lewis rat at 0.3 mg/kg, po administered 60 mins prior to LPS challenge measured after 90 mins by ELISA
[14] = Solubility in phosphate buffered saline; format: physicochemical
Cytochrome P450 2D6 = Cytochrome P450 2D6 (Homo sapiens, UniProt P10635); assay: Inhibition of CYP2D6; format: ADME
Sequence of Cytochrome P450 2D6 (P10635 whole entry): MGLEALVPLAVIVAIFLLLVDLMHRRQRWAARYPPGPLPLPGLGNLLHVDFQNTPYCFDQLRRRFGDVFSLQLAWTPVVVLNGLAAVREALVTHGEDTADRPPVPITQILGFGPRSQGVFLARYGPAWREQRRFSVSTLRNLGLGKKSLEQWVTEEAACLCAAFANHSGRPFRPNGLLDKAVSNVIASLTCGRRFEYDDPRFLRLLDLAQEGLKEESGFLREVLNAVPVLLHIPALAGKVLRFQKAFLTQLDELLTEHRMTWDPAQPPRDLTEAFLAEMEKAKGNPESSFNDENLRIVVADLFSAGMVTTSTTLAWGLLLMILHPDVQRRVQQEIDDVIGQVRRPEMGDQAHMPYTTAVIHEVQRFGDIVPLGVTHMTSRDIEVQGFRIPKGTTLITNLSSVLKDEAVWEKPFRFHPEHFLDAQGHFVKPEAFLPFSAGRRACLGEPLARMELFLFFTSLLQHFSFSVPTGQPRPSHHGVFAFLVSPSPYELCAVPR

[15] = biological target: RAF proto-oncogene serine/threonine-protein kinase (Homo sapiens) (UniProt P04049); assay: Inhibition of c-Raf at 1.5 uM; values are per cent of control
Sequence of RAF proto-oncogene serine/threonine-protein kinase (Homo sapiens) (P04049 whole entry): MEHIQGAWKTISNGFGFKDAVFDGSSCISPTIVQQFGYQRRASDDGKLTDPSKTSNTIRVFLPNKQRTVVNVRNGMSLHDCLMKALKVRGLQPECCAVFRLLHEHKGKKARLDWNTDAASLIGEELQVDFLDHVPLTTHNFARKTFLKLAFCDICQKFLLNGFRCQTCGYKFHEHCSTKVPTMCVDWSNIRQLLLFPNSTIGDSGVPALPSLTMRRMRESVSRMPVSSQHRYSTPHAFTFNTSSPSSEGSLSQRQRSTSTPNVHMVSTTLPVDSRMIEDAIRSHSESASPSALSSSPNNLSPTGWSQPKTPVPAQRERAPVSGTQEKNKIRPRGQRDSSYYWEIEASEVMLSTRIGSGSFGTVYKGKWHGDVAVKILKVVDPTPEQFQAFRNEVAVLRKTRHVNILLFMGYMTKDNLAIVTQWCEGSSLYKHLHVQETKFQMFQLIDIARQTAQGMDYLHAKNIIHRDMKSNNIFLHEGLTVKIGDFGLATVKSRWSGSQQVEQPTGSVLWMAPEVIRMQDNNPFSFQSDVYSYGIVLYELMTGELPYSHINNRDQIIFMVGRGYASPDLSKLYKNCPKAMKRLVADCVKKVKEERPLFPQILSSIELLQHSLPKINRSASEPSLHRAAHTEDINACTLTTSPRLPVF

Rattus norvegicus [16] = assay: Inhibition of LPS-induced TNFalpha production in Lewis rat at 0.01 mg/kg, po administered 60 mins prior to LPS challenge measured after 90 mins by ELISA
[17] = Protein binding in rat plasma by ultrafiltration method; conditions: read-out: PPB (converted)
[18] = Solubility in simulated intestinal fluid; format: physicochemical

Row | Structure (SMILES) | IC50 (Blood) [nM] | IC50 (THP-1) [nM] | IC50 [1] [nM] | bioavailability [2] [%] | clearance [3] [L/h/kg] | Vd [4] [L/kg] | AUC(0-inf) [5] [µg·h/mL] | half-life [6] [h] | further results
1 | Cc1ccc(C(=O)NC2CC2)cc1Nc1cc(=O)n(C)c2c1cnn2-c1cccc(F)c1 | 1.7 | 1.3 | 3.3 |  |  |  |  |  | 
2 | CONC(=O)c1ccc(C)c(Nc2cc(=O)n(C)c3c2cnn3-c2ccc(F)cc2F)c1 | 1.4 | 1.1 | 1.1 | 15 | 2.6 | 1.7 | 0.12 | 3.3 | 
3 | Cc1ccc(C(=O)NC2CC2)cc1Oc1cc(=O)n(C)c2c1cnn2-c1cccc(F)c1 | 29 | 12 | 8.5 |  |  |  |  |  | 
4 | Cc1ccc(C(N)=O)cc1Nc1cc(=O)n(C)c2c1cnn2-c1cc(F)ccc1F | 7.1 | 7.5 | 3.7 |  |  |  |  |  | 
5 | Cc1ccc(C(N)=O)cc1Nc1cc(=O)n(C)c2c1cnn2-c1ccc(F)cc1F | 3.4 | 1.9 | 2.6 |  |  |  |  |  | 
6 | Cc1ccc(C(=O)O)cc1Nc1cc(=O)n(C)c2c1cnn2-c1ccc(F)cc1F | > 2500 | > 2500 | > 1000 |  |  |  |  |  | 
7 | Cn1c(=O)cc(Nc2cc(C(=O)NC3CC3)ccc2Cl)c2cnn(-c3ccc(F)cc3F)c21 | 1.1 | 0.44 |  | 81 | 0.37 | 1.2 | 4.61 | 3.8 | inhibition in vivo at 0.03 mg/kg (Rattus norvegicus [7]): 22.6%; IC50 (Cytochrome P450 2C9): 8400 nM; ED50 (Rattus norvegicus [8]): 0.05 mg/kg; Cp (Rattus norvegicus [9]): 0.9 ng/mL; solubility [10]: 0.0671 mg/mL (≈ 143 µM); IC50 (Cytochrome P450 2C19): 16000 nM; inhibition in vivo at 0.1 mg/kg (Rattus norvegicus [11]): 83.9%; Kp [12]: 0.06; inhibition in vivo at 0.3 mg/kg (Rattus norvegicus [13]): 98.4%; solubility [14]: 0.0606 mg/mL (≈ 129 µM); IC50 (Cytochrome P450 2D6): 22700 nM; residual activity [15]: 75%; inhibition in vivo at 0.01 mg/kg (Rattus norvegicus [16]): 21.6%; fraction unbound [17]: 0.02; solubility [18]: 0.0817 mg/mL (≈ 174 µM)
8 | Cn1c(=O)cc(Nc2cc(C(=O)NC3CC3)ccc2Cl)c2cnn(-c3cc(F)ccc3F)c21 | 1.9 | 1.1 | 1.1 | 56 | 0.52 | 1.2 | 2.16 | 2.1 | solubility [10]: 0.0286 mg/mL (≈ 60.9 µM); solubility [14]: 0.0249 mg/mL (≈ 53 µM); solubility [18]: 0.0352 mg/mL (≈ 74.9 µM)
9 | Cn1c(=O)cc(NC2CCOCC2)c2cnn(-c3cccc(F)c3)c21 | > 2500 | > 2500 | > 1000 |  |  |  |  |  | 
10 | Cc1ccncc1Nc1cc(=O)n(C)c2c1cnn2-c1cc(F)ccc1F | 403 | 208 | 444 |  |  |  |  |  | 
11 | Cc1ccc(C(=O)NC2CC2)cc1Oc1cc(=O)n(C)c2c1cnn2-c1c(F)cccc1F | 2.6 | 1 | 1.4 | 7 | 0.63 | 1.3 | 0.244 | 2.3 | 
12 | CCn1c(=O)cc(Nc2cc(C(=O)NC3CC3)ccc2Cl)c2cnn(-c3ccc(F)cc3)c21 | 0.93 | 1 | 1.2 | 45 | 0.41 | 1.8 | 2.29 | 3.7 | 
13 | CCn1c(=O)cc(Oc2cc(C(=O)NC3CC3)ccc2C)c2cnn(-c3ccc(F)cc3)c21 | 13 | 1.8 | 4 | 41 | 0.27 | 1.1 | 1.5 | 3.2 | 
14 | Cc1ccc(C(=O)NC2CC2)cc1Nc1cc(=O)n(C)c2c1cnn2-c1cc(F)ccc1F | 2.5 | 1 | 2.9 |  |  |  |  |  | 
15 | Cc1ccc(C(=O)NC2CC2)cc1Oc1cc(=O)n(C)c2c1cnn2-c1cc(F)ccc1F | 16 | 5 | 6.1 |  |  |  |  |  | 
16 | Cn1c(=O)cc(Nc2ccc(F)cc2F)c2cnn(-c3ccc(F)cc3F)c21 | > 2500 | 937 | > 1000 |  |  |  |  |  | 
17 | CCn1c(=O)cc(Nc2cc(C(=O)NC3CC3)ccc2Cl)c2cnn(-c3ccc(F)cc3F)c21 | 1.3 | 0.67 | 1.1 | 16 | 0.42 | 1.5 | 0.776 | 3.4 | 
18 | Cc1ccc(C(=O)NC(C)(C)C)cc1Nc1cc(=O)n(C)c2c1cnn2-c1ccc(F)cc1F | 204 | 65 | 269 |  |  |  |  |  | 
19 | Cc1ccc(C(=O)NC2CC2)cc1Oc1cc(=O)n(C)c2c1cnn2-c1ccc(F)cc1F | 16 | 3.5 | 7.8 |  |  |  |  |  | solubility [10]: 0.0057 mg/mL (≈ 12.7 µM); solubility [14]: 0.0053 mg/mL (≈ 11.8 µM); solubility [18]: 0.0122 mg/mL (≈ 27.1 µM)
20 | Cn1c(=O)cc(Nc2cc(C(=O)NC3CC3)ccc2F)c2cnn(-c3ccc(F)cc3F)c21 | 19 | 6.7 | 13 |  |  |  |  |  | 
21 | CCn1c(=O)cc(Nc2cc(C(=O)NC3CC3)ccc2C)c2cnn(-c3ccc(F)cc3)c21 | 1.9 | 1.1 | 4 |  |  |  |  |  | 
22 | Cc1ccc(C(=O)NC2CC2)cc1Nc1cc(=O)n(C)c2c1cnn2-c1ccc(F)cc1F | 2.4 | 1 |  |  |  |  |  |  | 
23 | Cn1c(=O)cc(Nc2ccc(F)cc2)c2cnn(-c3c(F)cccc3F)c21 | > 833 | 546 | > 1000 |  |  |  |  |  | 
24 | Cn1c(=O)cc(Oc2cc(C(=O)NC3CC3)ccc2Cl)c2cnn(-c3cc(F)ccc3F)c21 | 79 | 14 | 3.3 |  |  |  |  |  | solubility [10]: 0.0248 mg/mL (≈ 52.7 µM); solubility [14]: 0.0147 mg/mL (≈ 31.2 µM); solubility [18]: 0.049 mg/mL (≈ 104 µM)
25 | Cn1c(=O)cc(Nc2cc(C(=O)NC3CC3)ccc2F)c2cnn(-c3c(F)cccc3F)c21 | 8.2 | 3.2 | 1.9 |  |  |  |  |  | 
26 | Cn1c(=O)cc(Nc2cc(C(=O)NC3CC3)ccc2Cl)c2cnn(-c3c(F)cccc3F)c21 | 1.5 | 0.62 | 1.1 | 9 | 1.3 | 1.9 | 0.139 | 3.4 | 
27 | Cc1ccc(C(=O)NC2CC2)cc1Nc1cc(=O)n(C)c2c1cnn2-c1c(F)cccc1F | 1.3 | 0.87 | 1.9 | 12 | 0.88 | 1.2 | 0.273 | 2.8 | 
